Experimental data gathered from unrelated publications.
Protocols differ between the studies behind these lines.
Effect on: cell growth or viability

| Structure (SMILES) | cell line | technique | time | setting | IC50 |
| --- | --- | --- | --- | --- | --- |
| CCCOc1nc(-c2cccc(O)c2)cc(-c2cc3cc(Cl)ccc3nc2N2CCOCC2)c1C#N | Caco-2 | MTT | 72 h | – | 355 nM |
| C=C(F)C(=O)N1CCN(c2nc(OC[C@@H]3CCCN3C)nc3c2CCN(c2cccc4cccc(Cl)c24)C3)C[C@@H]1CC#N | HCC44 | ATP luminescence | – | 3D culture | 3.82 nM |
| COc1nc(NCc2cn(-c3ccc(C(=O)Nc4ccc(Cl)cc4)cc3)nn2)nc(OC)n1 | Caco-2 | MTT | 72 h | – | 543 nM |
| COc1cc2c3c(n(CCCNCCO)c(=O)c2cc1OC)-c1nc2c(cc1C3=O)OCO2 | TC-32 | MTS | 72 h | – | 104 nM |
| CC(C)Oc1ccc(S(=O)(=O)c2ccc(Oc3cc(OCC(N)=O)c(C(=O)C(Cl)Cl)cc3[N+](=O)[O-])cc2)cc1 | NCI-H1650 | MTT | 72 h | – | 460 nM |
| COc1nc(NCc2cn(-c3ccc(C(=O)Nc4ccc(F)cc4)cc3)nn2)nc(OC)n1 | Caco-2 | MTT | 72 h | – | 1030 nM |
| C=CC(=O)N1CCN(c2nc(=O)n(-c3c(C)ccnc3C(C)C)c3nc(-c4c(O)cccc4F)c(F)cc23)[C@@H](C)C1 | HCC44 | ATP luminescence | – | – | > 10000 nM |
| COc1cccc2c1C(=O)c1c(O)c3c(c(O)c1C2=O)C[C@@](O)(C(=O)CO)C[C@@H]3O[C@H]1C[C@H](N)[C@H](O)[C@H](C)O1 | Caco-2 | MTT | 72 h | – | 1010 nM |
| CCOc1nc(-c2cccc(O)c2)cc(-c2cc3cc(Cl)ccc3nc2N2CCOCC2)c1C#N | Caco-2 | MTT | 72 h | – | 117 nM |
| COc1nc(NCc2cn(-c3ccc(NC(=O)c4ccc(Cl)cc4)cc3)nn2)nc(OC)n1 | Caco-2 | MTT | 72 h | – | 620 nM |
| C/C(=N\NC(=O)c1cccc(S(=O)(=O)N2CCN(C)CC2)c1)c1cc(Cl)ccc1O | TC-32 | resazurin | – | – | 3300 nM |
| Nc1n[nH]c2nc(-c3cccc(O)c3)cc(-c3cc4cc(Cl)ccc4nc3N3CCOCC3)c12 | Caco-2 | MTT | 72 h | – | 191 nM |
| COc1nc(NCc2cn(-c3ccc(C(N)=O)cc3)nn2)nc(OC)n1 | Caco-2 | MTT | 72 h | – | 970 nM |
| CC1(C)CCC(CN2CCN(c3ccc(C(=O)NS(=O)(=O)c4ccc(NCC5CCOCC5)c([N+](=O)[O-])c4)c(Oc4cnc5[nH]ccc5c4)c3)CC2)=C(c2ccc(Cl)cc2)C1 | SU-DHL-4 | ATP luminescence | 48 h | – | 25 nM |
| COc1cc2c3c(n(CCCN4CCOCC4)c(=O)c2cc1OC)-c1nc2c(cc1C3=O)OCO2 | TC-32 | MTS | 72 h | – | 569 nM |
